Sampled rows, rich in hits. Any-hit rate of the full collection: about 2.7%.
MC4R ag barr = MC4R agonists recruiting beta-arrestin, primary screen, cell-based, luminescence, agonist arm of biased-ligand search; Melanocortin receptor 4 (Homo sapiens), P32245; U2OS MC4R beta-arrestin complementation; percent of melanotan II response, DMSO zero; activation, % at 8.9 µM; 360,000 tested, 0.98% active;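 active means activation above a per-plate cutoff, the mean activation of sample wells on that plate plus 3 SD, cut at about 8% in these data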
Target sequence (P32245 whole entry, looked up): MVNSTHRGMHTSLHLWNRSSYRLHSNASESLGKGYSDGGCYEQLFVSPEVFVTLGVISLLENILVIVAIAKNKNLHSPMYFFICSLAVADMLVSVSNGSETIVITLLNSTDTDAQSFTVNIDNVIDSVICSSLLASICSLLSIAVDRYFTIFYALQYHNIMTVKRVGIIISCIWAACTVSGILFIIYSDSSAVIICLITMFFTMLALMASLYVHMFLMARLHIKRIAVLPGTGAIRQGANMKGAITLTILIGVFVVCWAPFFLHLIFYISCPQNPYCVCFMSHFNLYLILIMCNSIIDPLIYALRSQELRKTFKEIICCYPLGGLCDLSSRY
NR2E3 ag-1 = inhibitors of NR2E3-RetCOR corepressor binding, primary screen, NR2E3 agonist project, biochemical, TR-FRET, GST-NR2E3, biotin-RetCOR; Photoreceptor-specific nuclear receptor (Homo sapiens), Q9Y5X4; 1536-well; inhibition of corepressor binding, % at 4.78 µM; 320,000 tested, 0.12% active; AID 2300, 2010;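 active means percent inhibition above the cutoff of mean plus 3 SD of all tested compounds, set per screening campaign, cut at about 20% in these data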;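 further: 0% = DMSO wells and 100% = biotin wells as full block of FRET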
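System: GST-tagged NR2E3 plus biotinylated RetCOR corepressor; Buffer or medium: pH 7.5 Tris-based buffer; Probe or stimulus: RetCOR corepressor, biotinylated, 7 nM; Doses: compound at 4.8 µM, single dose; Schedule: 5 h incubation at 4 °C; Technique: time-resolved FRET; Evaluation: percent inhibition of TR-FRET ratio; Replication: one well per compound, singlicate testing.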
MC4R antag cAMP = MC4R antagonists of cAMP signaling, primary screen, cell-based, TR-FRET, antagonist arm of biased-ligand search. Melanocortin receptor 4 (Homo sapiens), P32245. AID 540295, 2011. inhibition, % at 6.5 µM. MC4R-expressing cells, MTII-stimulated cAMP, LANCE TR-FRET. 360,000 tested, 0.48% active;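 active means inhibition above its plate's cutoff, the mean of tested wells on that plate plus 3 SD, cut at about 29% in these data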;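 further: 0% = Melanotan II alone and 100% = Melanotan II plus saturating MCL0020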
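Assay system: U2OS-MC4R stable cell line; Also added: Melanotan II; Technique: Eu-cAMP/anti-cAMP TR-FRET, emission 671 nm; Times: 30-min compound, 1-h challenge, 1-h detection, room temperature.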
NR2E3 ag-2 = NR2E3 agonists in two-hybrid cells, primary screen, cell-based, luminescence, CHO-S, Gal4-NCOR/VP16-NR2E3; Photoreceptor-specific nuclear receptor (Homo sapiens), Q9Y5X4; luciferase; inhibition of corepressor binding, % at 3.98 µM; 360,000 tested, 0.35% active; AID 602229, 2012;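 active means inhibition above the mean of all tested compounds plus 3 SD, cut at about 70% in these data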;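 further: 0% = DMSO with NR2E3 transfected cells and 100% = cells lacking NR2E3 construct; higher means lower luciferase signal from less NR2E3 corepressor binding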
Rev-erbA mod = modulators of Rev-erb alpha DNA binding, primary screen, biochemical, FITC-DNA, fluorescence polarization, uHTS; Nuclear receptor subfamily 1 group D member 1 (Homo sapiens), P20393; Rev-erbα–FITC-DNA binding, 90 min; activity, % at 10 µM; 370,000 tested, 0.79% active;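 active means activity above about 14%, limit read from the data; passing the limit was not always enough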;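 further: 0% = DMSO wells with 35 nM protein and 100% = DMSO wells with 750 nM protein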
PG9 binder = binders of HIV-1 gp120 antibody PG9, primary screen, biochemical, TR-FRET. TR-FRET gp120-PG9 antibody binding. inhibition, % at 6.7 µM. 360,000 tested, 0.43% active. AID 624416, 2012; in the data active means inhibition above about 8.5%
MC4R barr conf = MC4R beta-arrestin agonists, retest, confirmation, cell-based, luminescence, U2OS; shares compounds with MC4R ag barr; U2OS MC4R beta-arrestin recruitment; scaled DMSO 0%, Melanotan II 100%; activation, % at 8.9 µM; 2,400 tested, 31% active; AID 602192, 2012;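 active means mean activation across replicates above the hit cutoff set in the earlier primary screen, cut at about 8% in these data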
MOR DOR agonist = agonists of MOR-DOR heterodimerization, counter-screen for MC4R biased agonist project, cell-based, luminescence. shares compounds with MC4R ag barr. U2OS PathHunter beta-arrestin, beta-gal luminescence; percent of deltorphin B response, DMSO zero. activation, % at 9.2 µM. 2,400 tested, 5.8% active. AID 602194, 2012;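 active means mean activation across replicates exceeds the hit threshold derived in the earlier primary screen, cut at about 18% in these data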;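 further: 100% = deltorphin B at 0.9 µM final and 0% = DMSO alone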
* marks the source's active call; other numbers are inactive results; / = no result given.

SMILES | MC4R ag barr | NR2E3 ag-1 | MC4R antag cAMP | NR2E3 ag-2 | Rev-erbA mod | PG9 binder | MC4R barr conf | MOR DOR agonist
CCN(CC(=O)Nc1ccc2c(c1)OCCO2)C(=O)/C=C/c1cccc(C(F)(F)F)c1 | 0 | / | -2 | 10 | 4 | -1 | / | /
CCn1cc([N+](=O)[O-])c(C(=O)Nc2ccc(Br)cn2)n1 | 0 | -1 | -2 | -25 | 9 | 2 | / | /
COc1cc(C2/C(=C(\O)c3ccc4c(c3)OCCO4)C(=O)C(=O)N2Cc2ccccc2)ccc1O (centres undefined) | -1 | 0 | 3 | -13 | 0 | -1 | / | /
NC(Cc1ccc(Cl)cc1)c1csc(Nc2ccc(C(=O)c3ccccc3)cc2)n1 (centres undefined) | 12* | / | -7 | 13 | -8 | 0 | 18* | 19*
Cc1ccc(S(=O)(=O)N2CCN(S(=O)(=O)N3CCC(C)CC3)CC2)cc1C | 10* | 2 | -2 | -4 | 3 | 0 | 4 | 3
O=[N+]([O-])c1cccc(-c2csc(N/N=C/c3cccc(O)c3)n2)c1 | 11* | 0 | -1 | -26 | -3 | -1 | 9.8* | 9
Cc1cc(F)cc(-c2cc(C(=O)NCc3ccc(C(F)(F)F)cc3)[nH]n2)c1 | 14* | / | 7 | -40 | -3 | 0 | 3 | 6
CCc1ccc(OCC(=O)Nc2cccc3nsnc23)cc1 | 1 | -3 | 2 | -6 | -2 | -2 | / | /
Cc1ccc(/C=C/C(=O)NCCCn2ccnc2)cc1 | -1 | -2 | 0 | -14 | -2 | -1 | / | /
CCc1ccc(OCC(=O)N(Cc2cccs2)C2CCS(=O)(=O)C2)cc1 (centres undefined) | 1 | 2 | 25 | -9 | 2 | -2 | / | /
Cc1ccc(NC(=O)Cn2c(O)c(N=NC(=O)c3cc4ccccc4cc3O)c3ccccc32)cc1 | 12* | 3 | 3 | -4 | -2 | -2 | 8 | 41*
O=C(CCN1C(=O)/C(=C/c2cccs2)SC1=S)Nc1ccc(O)cc1 | 11* | 3 | -4 | -5 | -2 | -4 | 6 | 6
CCOc1ccc(-c2nnc(-c3ccc(OC)cc3)o2)cc1 | 31* | 2 | 4 | -43 | 3 | 0 | 1 | 5
N/C(=N\OC(=O)c1cccs1)C1(c2ccc(Cl)cc2Cl)CC1 | 0 | -2 | 2 | -3 | 7 | -2 | / | /
O=C1NC[C@@H](Cc2cccc3ccccc23)N(CCc2cc(C(F)(F)F)cc(C(F)(F)F)c2)C1=O | 11* | -1 | -1 | 6 | 5 | 1 | 9.8* | 3
O=C(CN1CCN(c2ccccc2)CC1)Nc1ccc(Oc2ccccc2)cc1 | 19* | 0 | 4 | -12 | 7 | -1 | 6 | 5
Nc1nc(-c2cc(O)ccc2[N+](=O)[O-])cc(-c2ccccc2)c1[N+](=O)[O-] | 11* | / | -17 | -28 | -3 | 2 | 1 | 3
Oc1cc(OCc2ccccc2)ccc1-c1[nH]ncc1-c1ccccc1 | 13* | 2 | 4 | -16 | 5 | 0 | 5 | 16
O=C(Nc1ccccc1F)c1oc2ccccc2c1NC(=O)C1CC1 | 9.6* | 0 | 2 | 14 | 8 | -1 | 4 | 5
COc1cccc(-c2cc(=O)c3cc(NC(C)=O)ccc3[nH]2)c1 | -1 | 4 | -7 | -11 | 3 | 1 | / | /
CC(=O)C[C@H]1c2cc(C(F)(F)F)ccc2S(=O)(=O)N1C1CCCC1 | 2 | 3 | -2 | -5 | -8 | 2 | / | /
O=C(NNc1nc2ccccc2s1)Nc1ccc(F)cc1 | 2 | -2 | -9 | -48 | -9 | 0 | / | /
O=C(Nc1nccs1)c1ccc(COc2c(F)c(F)cc(F)c2F)cc1 | 11* | -4 | 15 | 8 | 4 | -2 | 6 | 5
COC(=O)Nc1sc2c(c1C(=O)NCc1ccco1)CCCC2 | -2 | 1 | 9 | 21 | 3 | -3 | / | /
CC(=O)c1cccc(NC(=O)c2ccccc2OCc2ccc(F)cc2)c1 | 14* | 3 | -10 | -13 | 5 | 1 | -1 | 4
SMILES | MC4R ag barr | NR2E3 ag-1 | MC4R antag cAMP | NR2E3 ag-2 | Rev-erbA mod | PG9 binder | MC4R barr conf | MOR DOR agonist
Cc1cc(C(=O)Nc2sc3c(c2C#N)CCC(C(C)(C)C)C3)no1 (centres undefined) | 9.9* | 2 | -5 | -34 | 0 | 2 | -2 | 3
Cc1ccc(N(CC(=O)NC(C)c2ccccc2)S(=O)(=O)c2cccs2)cc1 (centres undefined) | 17* | 0 | 5 | 3 | -1 | -2 | -5 | 2
Cc1ccc(C)c(C(=O)COC(=O)c2n[nH]c3ccccc23)c1 | 16* | / | -14 | -38 | -3 | -1 | 16* | 8
Cc1[nH]c2ccccc2c1C(=O)CSc1ccc(Cl)cc1 | 12* | 0 | -11 | -28 | 9 | -2 | 3 | 6
CNC(=O)c1cc(C(=O)c2ccc(F)cc2C(F)(F)F)c[nH]1 | -1 | -1 | 9 | 7 | 7 | -1 | / | /
COc1ccc(F)cc1-c1cc(NC=O)c2ncc(-c3cccc(C(F)(F)F)c3)n2c1 | 10* | / | -23 | -45 | -5 | 0 | 6 | 2
CCN(CC)C(=O)CSc1nnc(-c2cccs2)n1Cc1ccco1 | -2 | 0 | 4 | 1 | -7 | -2 | / | /
